Screening results (PubChem)
Rows were chosen to be rich in hits. Some 1.8% of all compounds tested hit in one or more screens of this group.
CXCR6 block: CXCR6 (human) receptor inhibition | CHO-K1 PathHunter CXCR6 beta-arrestin, luminescence | inhibition, % at 20 µM | 360,000 tested, 0.36% active | AID 602244; in the data active = inhibition above about 34%, passing the limit was not always enough;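 also: antagonist mode with CXCL16 agonist at 10 nM final; 0% = 10 nM CXCL16 with DMSO and 100% = unstimulated wells without agonist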
Target sequence (O00574 whole entry, looked up): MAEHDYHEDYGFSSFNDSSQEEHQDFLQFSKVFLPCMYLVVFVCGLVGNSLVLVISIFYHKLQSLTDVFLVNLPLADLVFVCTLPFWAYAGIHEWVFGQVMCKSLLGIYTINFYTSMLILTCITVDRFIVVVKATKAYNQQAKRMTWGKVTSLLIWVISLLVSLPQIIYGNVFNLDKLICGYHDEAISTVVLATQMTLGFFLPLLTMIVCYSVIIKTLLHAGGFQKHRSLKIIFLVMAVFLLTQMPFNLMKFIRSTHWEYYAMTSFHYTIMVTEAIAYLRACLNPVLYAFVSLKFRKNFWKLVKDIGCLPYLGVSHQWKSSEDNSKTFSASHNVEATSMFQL
CCR6 antagonist: CCR6 (human) receptor antagonism; P51684; CHO-K1 CCR6 PathHunter beta-arrestin, luminescence, CCL20-stimulated; inhibition, % at 20 µM; 340,000 tested, 0.49% active; AID 493098;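 active = compounds whose inhibition of the agonist-driven luminescence signal at 20 µM reaches about 50%, limit read from the data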;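 also: cells stimulated with CCL20 at 14 nM final; plate controls were DMSO with CCL20 for no effect and DMSO without agonist for full effect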
EBI2 block: blocks human EBI2 receptor beta-arrestin signaling; EBI2 beta-arrestin recruitment, luminescence, 7a,25-OHC stimulated; inhibition, % at 5 µM; 360,000 tested, 0.81% active; in the data active = inhibition above about 38%;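 also: enzyme fragment complementation signal reports receptor beta-arrestin coupling in cells; 0% = agonist plus DMSO wells and 100% = wells without agonist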
Target sequence (P32249 whole entry, looked up, the tested form may be a part): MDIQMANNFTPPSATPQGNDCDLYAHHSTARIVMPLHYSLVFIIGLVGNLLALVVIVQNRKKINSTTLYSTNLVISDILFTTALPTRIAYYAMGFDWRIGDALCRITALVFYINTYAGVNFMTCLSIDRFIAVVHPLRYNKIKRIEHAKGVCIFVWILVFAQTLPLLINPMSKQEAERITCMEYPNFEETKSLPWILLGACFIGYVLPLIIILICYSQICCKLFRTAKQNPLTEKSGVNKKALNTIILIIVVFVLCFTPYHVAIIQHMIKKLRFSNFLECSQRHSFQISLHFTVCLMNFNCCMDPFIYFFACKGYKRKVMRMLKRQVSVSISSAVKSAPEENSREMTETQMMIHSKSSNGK
APJ antag: blocks the human apelin receptor APJ | 330,000 tested, 0.32% active | P35414 | CHO-K1 APJ beta-arrestin complementation, luminescence | AID 2521 | inhibition, % at 20 µM;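 active = inhibition above about 40% at 20 µM, limit read from the data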;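 also: cells challenged with 10 nM apelin-13 agonist together with compound; plate controls were apelin-13 plus DMSO wells for no effect and DMSO wells lacking apelin-13 for full effect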
B2AR ag: human beta-2 adrenergic receptor agonism by FAP. P07550. Am2.2-beta2AR cells, FAP receptor internalization, flow cytometry. response, % (no concentration beside the values). 340,000 tested, 0.43% active;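 active = response above a set limit, near 3 SD of response in nonfluorescent compounds, cut at about 42% in these data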
APJ agonist: APJ receptor agonism; P35414; AID 2520; 330,000 tested, 0.11% active; CHO-K1 APJ PathHunter beta-arrestin, luminescence; 0% DMSO wells, 100% apelin; activation, % at 20 µM;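 active = activation more than six SD over the plate average, tested at 20 µM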;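 also: 0% = DMSO alone and 100% = apelin-13 at 10 nM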
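Assay system: engineered CHO-K1 APJ arrestin reporter cells; Amount: 1000 CHO-K1 reporter cells seeded per well; Dosing: one dose, 20 µM compound, 1% DMSO; Times: compound stimulation 90 min at 25 °C, detection 60 min; Measured by: luminescent beta-gal fragment complementation, chemiluminescent substrate; Read-out: APJ–arrestin association signal; Controls: DMSO vs Apelin-13 10 nM.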
CXCR6 antag conf: confirmation of human CXCR6 receptor antagonists. shares compounds with CXCR6 block. CHO-K1 CXCR6 PathHunter beta-arrestin, luminescence. inhibition, % at 20 µM. 700 tested, 65% active;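 active = mean inhibition over four retests above 40%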;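 also: receptor stimulated with 10 nM CXCL16 agonist; beta-galactosidase fragment complementation upon beta-arrestin recruitment to receptor; plate controls were CXCL16 plus DMSO for no effect and DMSO without CXCL16 for full effect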
An asterisk follows results filed as active.

How did COc1ccc(NC(=O)Nc2cccc3c2O[C@@H](CN(C)S(=O)(=O)c2cn(C)cn2)[C@@H](C)CN([C@H](C)CO)C3=O)cc1 do in these assays?
CXCR6 block: 0.3; CCR6 antagonist: 4.4; EBI2 block: -14.0; APJ antag: 6.4; B2AR ag: -1.2; APJ agonist: -1.9

What do the screens show for `COc1ccc(CCNC(=O)c2cc3cc(Cl)ccc3nc2N)cc1OC`?
CXCR6 block: -3.2; EBI2 block: 1.4

What do the screens show for `COc1cccc(/C=C2/CCC(CN(C)C)C2=O)c1` (configuration not stated)?
CXCR6 block: 71.2*; CCR6 antagonist: 91.8*; EBI2 block: 23.4; B2AR ag: 26.3; CXCR6 antag conf: 53.7*

Results for O=C1c2cccc3c([N+](=O)[O-])ccc(c23)C(=O)N1Cc1cccnc1 ?
CXCR6 block: 59.5*; EBI2 block: 38.7; B2AR ag: 18.7; CXCR6 antag conf: 65.3*

Results for O=C(COC(=O)COc1ccc(Cl)cc1)Nc1ncc(Br)s1 ?
CXCR6 block: 0.0; CCR6 antagonist: 13.1; EBI2 block: 2.2; APJ antag: 25.6; B2AR ag: -4.6; APJ agonist: 0.0

What do the screens show for `COc1ccc(C(=O)N2CCN(c3ccccc3OC)CC2)cc1`?
CXCR6 block: 1.8; CCR6 antagonist: 2.0; EBI2 block: 12.1; APJ antag: 2.1; B2AR ag: -1.0; APJ agonist: -2.9

How did O=C(CN(CCO)Cc1ccccc1)N1CCN(S(=O)(=O)c2ccccc2)CC1 do in these assays?
CXCR6 block: -6.5; EBI2 block: -1.8

How did O=c1[nH]c(=O)n(C2OC(CO)C(O)C2O)cc1N1CCOCC1 (configuration not stated) do in these assays?
CXCR6 block: -1.3; CCR6 antagonist: -2.1; EBI2 block: -8.2; B2AR ag: -7.8

How did NNC(=S)Nc1ccc(C(F)(F)F)cc1Cl do in these assays?
CXCR6 block: 47.0*; CCR6 antagonist: 30.8; EBI2 block: -0.6; APJ antag: -11.9; B2AR ag: 3.2; APJ agonist: 1.2; CXCR6 antag conf: 6.5

What do the screens show for `O=c1ccc2ccccc2c2ccccc12`?
CXCR6 block: 31.1*; EBI2 block: -39.7; CXCR6 antag conf: 31.4

Results for O=[N+]([O-])c1ccc(O)c2ncccc12 ?
CXCR6 block: 30.7; CCR6 antagonist: 36.0; EBI2 block: 5.1; APJ antag: 7.1; B2AR ag: 0.2; APJ agonist: 16.8

What do the screens show for `Cc1c(Cl)cccc1NC(=S)NC(=O)c1cncc(Br)c1`?
CXCR6 block: 42.2*; CCR6 antagonist: 33.4; EBI2 block: 6.2; APJ antag: 15.7; B2AR ag: 4.7; APJ agonist: -3.1; CXCR6 antag conf: 35.5

How did COc1cccc(C(C(=O)NC(C)(C)C)N(C(=O)CCC(=O)Nc2cc(C)on2)C(C)C)c1OC (configuration not stated) do in these assays?
CXCR6 block: 46.9*; CCR6 antagonist: -5.7; EBI2 block: -0.3; APJ antag: 3.8; B2AR ag: -0.9; APJ agonist: -2.5; CXCR6 antag conf: 7.3

How did CCOC(=O)Cc1c(C)nc2c(-c3cccc(Br)c3)c[nH]n2c1=O do in these assays?
CXCR6 block: 35.7*; CCR6 antagonist: 19.4; EBI2 block: 4.8; APJ antag: 19.3; B2AR ag: 4.5; APJ agonist: -2.1; CXCR6 antag conf: 12.4

What do the screens show for `CCn1nccc1C(=O)Nc1nc2ccccc2n1CCN1CCCCC1`?
CXCR6 block: 63.8*; CCR6 antagonist: 54.4*; EBI2 block: -1.9; APJ antag: 18.1; B2AR ag: -1.4; APJ agonist: 1.2; CXCR6 antag conf: 47.7*

Results for CN(C)S(=O)(=O)c1cccc(-c2nn(-c3ccccc3)cc2/C=C(/C#N)C(=O)NCc2ccco2)c1 ?
CXCR6 block: 5.0; CCR6 antagonist: 0.4; EBI2 block: 32.5; APJ antag: -13.3; B2AR ag: -2.3; APJ agonist: 0.2

What do the screens show for `CCCS(=O)(=O)NC(=O)C1(C)CCN(C(=O)c2ccc3ccccc3c2)C1` (configuration not stated)?
CXCR6 block: 0.1; EBI2 block: -0.3

How did CCCOc1ccc(C(=O)NNC(=S)NC(=O)c2cccs2)cc1 do in these assays?
CXCR6 block: 52.7*; CCR6 antagonist: 63.5*; EBI2 block: 11.5; APJ antag: 9.7; B2AR ag: -1.7; APJ agonist: -9.9; CXCR6 antag conf: 27.6

What do the screens show for `COc1cc2nc(CN3CCC(C(O)(c4ccccc4)c4ccccc4)CC3)[nH]c(=O)c2cc1OC`?
CXCR6 block: 9.8; CCR6 antagonist: 21.4; EBI2 block: 34.6; APJ antag: -6.4; B2AR ag: 13.6; APJ agonist: 0.8

Results for CCCCCCCCN1N=N[C@H]2[C@H]1[C@@H]1C[C@H]2N(C(=O)OC(C)(C)C)O1 ?
CXCR6 block: -2.4; CCR6 antagonist: 20.6; EBI2 block: -0.3; B2AR ag: -4.7

How did C=CCN(C(=O)CSC1=NC(=O)CN1C(C)=O)c1nc(C)c(-c2ccccc2)s1 do in these assays?
CXCR6 block: 40.4*; CCR6 antagonist: 41.2; EBI2 block: 22.9; APJ antag: 20.0; B2AR ag: 12.2; APJ agonist: -3.3; CXCR6 antag conf: 13.4

How did c1cc(C2OCCO2)cs1 do in these assays?
CXCR6 block: -9.4; EBI2 block: -7.8

What do the screens show for `CCCn1c(Nc2nc3ccccc3n2C)nc2ccccc21`?
CXCR6 block: 69.9*; CCR6 antagonist: 84.1*; EBI2 block: -9.7; APJ antag: 7.6; B2AR ag: 20.7; APJ agonist: 2.1; CXCR6 antag conf: 5.3

How did COc1ccc(NC(=O)C2CCCN(S(=O)(=O)c3ccc(-n4cnnn4)cc3)C2)cc1 (configuration not stated) do in these assays?
CXCR6 block: -5.5; CCR6 antagonist: 14.8; EBI2 block: -2.5; APJ antag: -4.8; B2AR ag: 17.1; APJ agonist: -0.6

How did c1ccc(-c2nc(NCc3ccco3)c3ccccc3n2)nc1 do in these assays?
CXCR6 block: 42.8*; CCR6 antagonist: 52.9*; EBI2 block: 15.7; APJ antag: 35.1; B2AR ag: -2.0; APJ agonist: -9.9; CXCR6 antag conf: 32.1

What do the screens show for `C=C(C)COc1ccc(-c2nc(N)ncc2-c2ccc(Br)cc2)c(O)c1`?
CXCR6 block: -1.3; CCR6 antagonist: 7.8; EBI2 block: 18.7; APJ antag: 8.7; B2AR ag: 5.2; APJ agonist: -0.6

Results for C=C1C(=O)C23C(O)C1CCC2C12CCCC(C)(COC(C)=O)C1C(O)C3(O)OC2 (configuration not stated) ?
CXCR6 block: 75.8*; CCR6 antagonist: 102.6*; EBI2 block: 76.7*; B2AR ag: 57.7*; CXCR6 antag conf: 95.0*

Results for COC(=O)c1ccc(/C=C(\C#N)C(=O)NC(C)c2ccccc2)cc1 (configuration not stated) ?
CXCR6 block: 40.5*; CCR6 antagonist: 53.1*; EBI2 block: 43.3; APJ antag: 12.0; B2AR ag: 14.6; APJ agonist: 9.9; CXCR6 antag conf: 55.1*
